Test results published in ChEMBL document CHEMBL5712907, “Inhibition of super enhancer downregulates the expression of KLF5 in basal-like breast cancers” (Int J Biol Sci, 2018).
Activity calls are given as the source filed them. The rule behind the calls is not given here.

What was measured:
[1] = tested on: HCC1806; assay: Cytotoxicity against human HCC1806 cells assessed as reduction in cell viability at 10 to 10000 nM for 72 hrs by SRB assay; assay type: functional, cell-based; settings: dose 10-10000 nM
Procedure, shortened: (§1)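 HCC1806 or HCC1937 cells grown in RPMI-1640 with 10 % FBS at 37 °C, 5 % CO2, then exposed to graded compound concentrations for 72 h. Viability read by sulforhodamine B staining, absorbance at 560 nm. Experimental triplicates, SD shown.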

[2] = tested on: HCC1937; assay: Cytotoxicity against human HCC1937 cells assessed as reduction in cell viability at 10 to 10000 nM for 72 hrs by SRB assay; assay type: functional, cell-based; settings: dose 10-10000 nM; procedure, shortened: as §1
[3] = tested on: HCC1806; assay: Potency index, ratio of test compound to (S)-tert-butyl 2-(4-(4-chlorophenyl)-2,3,9-trimethyl-6H-thieno[3,2-f] [1,2,4]triazolo[4,3-a] [1,4]diazepin-6-yl)acetate for effect on human HCC1806 cells assessed as reduction in KLF5 level at 0.1 to 3 uM for 24 hrs; assay type: functional; settings: dose 0.1-3 µM
[4] = tested on: HCC1937; assay: Potency index, ratio of test compound to (S)-tert-butyl 2-(4-(4-chlorophenyl)-2,3,9-trimethyl-6H-thieno[3,2-f] [1,2,4]triazolo[4,3-a] [1,4]diazepin-6-yl)acetate for effect on human HCC1937 cells assessed as reduction in KLF5 level at 0.1 to 3 uM for 24 hrs; assay type: functional; settings: dose 0.1-3 µM
[5] = tested on: HCC1806; assay: Potency index, ratio of test compound to (S)-tert-butyl 2-(4-(4-chlorophenyl)-2,3,9-trimethyl-6H-thieno[3,2-f] [1,2,4]triazolo[4,3-a] [1,4]diazepin-6-yl)acetate for effect on human HCC1806 cells assessed as reduction in c-MYC level at 0.1 to 3 uM for 24 hrs; assay type: functional; settings: dose 0.1-3 µM
[6] = tested on: HCC1937; assay: Potency index, ratio of test compound to (S)-tert-butyl 2-(4-(4-chlorophenyl)-2,3,9-trimethyl-6H-thieno[3,2-f] [1,2,4]triazolo[4,3-a] [1,4]diazepin-6-yl)acetate for effect on human HCC1937 cells assessed as reduction in c-MYC level at 0.1 to 3 uM for 24 hrs; assay type: functional; settings: dose 0.1-3 µM
[7] = tested on: HCC1806; assay: Induction of cell cycle arrest in human HCC1806 cells assessed as increase in accumulation of cells at G1 phase at 0.1 to 0.3 uM for 24 hrs by flow cytometric analysis; assay type: functional, cell-based; settings: dose 0.1-0.3 µM
Procedure, shortened: (§2)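 Seeded cells were cultured overnight, then treated with compound for 24 h. Fixed in 70 % ethanol, treated with 40 µg/ml RNase A and stained with 10 µg/ml propidium iodide. Analysed by flow cytometry for G1, S and G2/M fractions. Experimental triplicates, SD shown.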

[8] = tested on: HCC1937; assay: Induction of cell cycle arrest in human HCC1937 cells assessed as increase in accumulation of cells at G1 phase at 0.1 to 0.3 uM for 24 hrs by flow cytometric analysis; assay type: functional, cell-based; settings: dose 0.1-0.3 µM; procedure, shortened: as §2
[9] = tested on: HCC1806; assay: Induction of cell cycle arrest in human HCC1806 cells assessed as increase in accumulation of cells at G1 phase at 0.3 uM for 24 hrs by flow cytometric analysis; assay type: functional, cell-based; procedure, shortened: as §2
[10] = tested on: HCC1937; assay: Induction of cell cycle arrest in human HCC1937 cells assessed as increase in accumulation of cells at G1 phase at 0.3 uM for 24 hrs by flow cytometric analysis; assay type: functional, cell-based; procedure, shortened: as §2
[11] = tested on: HCC1806; assay: Inhibition of DNA synthesis in human HCC1806 cell at 0.1 to 0.3 uM measured for 24 hrs by Edu incorporation assay; assay type: functional, cell-based; settings: dose 0.1-0.3 µM
Procedure, shortened: (§3)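 After 24 h treatment at different concentrations, cells were EdU-labelled with the Click-iT imaging kit, fixed and DNA-stained. Fluorescence micrographs were taken and five random fields counted per sample. Result given as % EdU-positive (EdU-positive/total cells). Experimental triplicates, SD shown.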

[12] = tested on: HCC1937; assay: Inhibition of DNA synthesis in human HCC1937 cell at 0.1 to 0.3 uM measured for 24 hrs by Edu incorporation assay; assay type: functional, cell-based; settings: dose 0.1-0.3 µM; procedure, shortened: as §3
[13] = tested on: HCC1806; assay: Inhibition of cell growth in human HCC1806 cells infected with pCDH-3 Flag tagged KLF5 assessed as ectopic KLF5 expression at 0.01 to 10000 nM for 72 hrs by SRB assay; assay type: functional, cell-based; settings: dose 0.01-10000 nM
Procedure, shortened: (§4)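 Cells infected with pCDH-3×Flag-KLF5 lentivirus, or vector control lentivirus, were plated and treated for 72 h. Inhibition rate measured by SRB assay. Experimental triplicates, SD shown.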

[14] = tested on: HCC1937; assay: Inhibition of cell growth in human HCC1937 cells infected with pCDH-3 Flag tagged KLF5 assessed as ectopic KLF5 expression at 0.01 to 10000 nM for 72 hrs by SRB assay; assay type: functional, cell-based; settings: dose 0.01-10000 nM; procedure, shortened: as §4
[15] = tested on: HCC1806; assay: Effect on KLF5 suppression in human HCC1806 cells at 50 to 200 nM for 24 hrs by immunoblotting analysis; assay type: functional, cell-based; settings: dose 50-200 nM
Procedure, shortened: (§5)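 Cells in RPMI-1640/10 % FBS treated with compound for 24 h, lysed with protease inhibitor cocktail, and protein quantified. Equal protein run on SDS-PAGE and blotted to PVDF. Blocked in 5 % milk in PBS-0.2 % Tween-20, probed for KLF5, c-MYC and FGF2, with GAPDH as loading control. HRP secondary antibody, ECL detection.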

[16] = tested on: HCC1937; assay: Effect on KLF5 suppression in human HCC1937 cells at 50 to 200 nM for 24 hrs by immunoblotting analysis; assay type: functional, cell-based; settings: dose 50-200 nM; procedure, shortened: as §5
[17] = tested on: HCC1806; assay: Effect on FGFPB suppression in human HCC1806 cells at 50 to 200 nM for 24 hrs by immunoblotting analysis; assay type: functional, cell-based; settings: dose 50-200 nM
[18] = tested on: HCC1937; assay: Effect on FGFPB suppression in human HCC1937 cells at 50 to 200 nM for 24 hrs by immunoblotting analysis; assay type: functional, cell-based; settings: dose 50-200 nM
[19] = tested on: HCC1806; assay: Effect on c-MYC suppression in human HCC1806 cells at 50 to 200 nM for 24 hrs by immunoblotting analysis; assay type: functional, cell-based; settings: dose 50-200 nM; procedure, shortened: as §5
[20] = tested on: HCC1937; assay: Effect on c-MYC suppression in human HCC1937 cells at 50 to 200 nM for 24 hrs by immunoblotting analysis; assay type: functional, cell-based; settings: dose 50-200 nM; procedure, shortened: as §5
[21] = tested on: HCC1937; assay: Effect on human HCC1937 cells assessed as reduction in KLF5 mRNA at 1 uM for 12 to 24 hrs by qPCR analysis; assay type: functional, cell-based; settings: time 12-24 hrs
Procedure, shortened: (§6)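 HCC1806 or HCC1937 cells treated with 1 μM for 12 h or 24 h; KLF5 mRNA quantified by qPCR; experimental triplicates, SD, t-test.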

[22] = tested on: HCC1806; assay: Effect on human HCC1806 cells assessed as reduction in KLF5 mRNA at 1 uM for 12 to 24 hrs by qPCR analysis; assay type: functional, cell-based; settings: time 12-24 hrs; procedure, shortened: as §6
[23] = tested on: HCC1806; assay: Downregulation of FGFBP in human HCC1806 cells treated at 1 to 3 uM for 24 hrs by immunoblotting analysis; assay type: functional, cell-based; settings: dose 1-3 µM
Procedure, shortened: (§7)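 HCC1806 or HCC1937 cells (RPMI-1640, 10% FBS, 37 °C, 5% CO2) treated 24 h; lysed with protease inhibitors, protein assayed, equal amounts run on SDS-PAGE, blotted to PVDF, blocked in 5% milk/PBS-0.2% Tween-20, probed for KLF5, FGFBP, p21, c-MYC and GAPDH loading control; HRP secondary, ECL detection.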

[24] = tested on: HCC1937; assay: Downregulation of FGFBP in human HCC1937 cells treated at 1 to 3 uM for 24 hrs by immunoblotting analysis; assay type: functional, cell-based; settings: dose 1-3 µM; procedure, shortened: as §7
[25] = tested on: HCC1806; assay: Upregulation of p21 in human HCC1806 cells treated at 1 to 3 uM for 24 hrs by immunoblotting analysis; assay type: functional, cell-based; settings: dose 1-3 µM; procedure, shortened: as §7
[26] = tested on: HCC1937; assay: Upregulation of p21 in human HCC1937 cells treated at 1 to 3 uM for 24 hrs by immunoblotting analysis; assay type: functional, cell-based; settings: dose 1-3 µM; procedure, shortened: as §7
[27] = tested on: HCC1806; assay: Downregulation of KLF5 in human HCC1806 cells treated at 1 uM by immunoblotting analysis; assay type: functional, cell-based; settings: time 12-72 hrs, TDE = time-dependent effect
Procedure, shortened: (§8)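 Time course: HCC1806 or HCC1937 cells exposed to 1 μM for the indicated times, pellets collected at each time point and lysed with protease inhibitors; equal protein immunoblotted after SDS-PAGE/PVDF transfer for KLF5, GAPDH loading control, ECL detection.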

[28] = tested on: HCC1937; assay: Downregulation of KLF5 in human HCC1937 cells treated at 1 uM by immunoblotting analysis; assay type: functional, cell-based; settings: time 12-72 hrs, TDE = time-dependent effect; procedure, shortened: as §8
[29] = tested on: HCC1806; assay: Induction of cell cycle arrest in human HCC1806 cells assessed as increase in accumulation of cells at G1 phase at 0.3 to 1 uM for 24 hrs by flow cytometric analysis; assay type: functional, cell-based; settings: dose 0.3-1 µM
Procedure, shortened: (§9)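 HCC1806 or HCC1937 cells seeded, cultured overnight, treated 24 h; fixed in 70% ethanol, RNase A 40 µg/ml, propidium iodide 10 µg/ml; flow cytometry with G1, S and G2/M percentages; experimental triplicates, SD.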

[30] = tested on: HCC1806; assay: Induction of cell cycle arrest in human HCC1806 cells assessed as decrease in accumulation of cells at S phase at 0.3 to 1 uM for 24 hrs by flow cytometric analysis; assay type: functional, cell-based; settings: dose 0.3-1 µM; procedure, shortened: as §9
[31] = tested on: HCC1937; assay: Induction of cell cycle arrest in human HCC1937 cells assessed as increase in accumulation of cells at G1 phase at 0.3 to 1 uM for 24 hrs by flow cytometric analysis; assay type: functional, cell-based; settings: dose 0.3-1 µM; procedure, shortened: as §9
[32] = tested on: HCC1937; assay: Induction of cell cycle arrest in human HCC1937 cells assessed as decrease in accumulation of cells at S phase at 0.3 to 1 uM for 24 hrs by flow cytometric analysis; assay type: functional, cell-based; settings: dose 0.3-1 µM; procedure, shortened: as §9
[33] = tested on: HCC1806; assay: Inhibition of cell growth in human HCC1806 cells infected with pCDH-3 Flag tagged KLF5 assessed as ectopic KLF5 expression at 100 to 10000 nM for 72 hrs by SRB assay; assay type: functional, cell-based; settings: dose 100-10000 nM
Procedure, shortened: (§10)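 HCC1806 or HCC1937 cells infected with pCDH-3×Flag-KLF5 or empty pCDH vector lentivirus, plated in 96-well format and treated 72 h; inhibition rate by sulforhodamine B staining read at 560 nm; experimental triplicates, SD.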

[34] = tested on: HCC1937; assay: Inhibition of cell growth in human HCC1937 cells infected with pCDH-3 Flag tagged KLF5 assessed as ectopic KLF5 expression at 100 to 10000 nM for 72 hrs by SRB assay; assay type: functional, cell-based; settings: dose 100-10000 nM; procedure, shortened: as §10

SMILES: Cc1nnn(C)c1-c1cnc2c3c4cnn(C)c4ccc3n([C@H](c3ccccc3)C3CCOCC3)c2c1
- Activity [1]: Active
- Activity [2]: Active
- Ratio [3]: ~10
- Ratio [4]: ~10
- Ratio [5]: ~10
- Ratio [6]: ~10
- Activity [7]: Active
- Activity [8]: Active
- Activity [9]: Active
- Activity [10]: Active
- inhibition [11]: Active
- inhibition [12]: Active
- inhibition [13]: Active
- inhibition [14]: Active

SMILES: CN(C)C/C=C/C(=O)Nc1ccc(C(=O)Nc2cccc(Nc3ncc(Cl)c(-c4c[nH]c5ccccc45)n3)c2)cc1
- Activity [1]: Active
- Activity [2]: Active
- Activity [15]: Active
- Activity [16]: Active
- Activity [17]: Active
- Activity [18]: Active
- Activity [19]: Active
- Activity [20]: Active

SMILES: Cc1sc2c(c1C)C(c1ccc(Cl)cc1)=N[C@@H](CC(=O)OC(C)(C)C)c1nnc(C)n1-2
- Activity [21]: Active
- Activity [22]: Active
- Activity [23]: Active
- Activity [24]: Active
- Activity [25]: Active
- Activity [26]: Active
- Activity [27]: Tde
- Activity [28]: Tde
- Activity [29]: Active
- Activity [30]: Active
- Activity [31]: Active
- Activity [32]: Active
- inhibition [33]: Active
- inhibition [34]: Active
